Measurements reported in paper PMC4377729 (Theranostics, 2015).

Assays:
[1] = previously reported; cited from earlier work
[2] = type: in vivo; details: 10 nmol (0.4 mg/kg) intravenously, mice, 4 h post-injection
Method in brief: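 Nude mice (about 25 g) were anesthetized with ip ketamine/xylazine, given 10 nmol (0.4 mg/kg) conjugate iv in saline, and imaged 4 h later. Excitation was 745-779 nm light at 14 mW cm-2, with 800-848 nm emission and fixed exposure. SBR is tissue signal over neighbouring muscle or skin. For biodistribution, mice were killed at 30-240 min and organs resected and imaged; n ≥ 3 per time point.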

[3] = in DMSO; cited from earlier work

SMILES: CC1(C)C(/C=C/C2=C(Oc3ccc(CCC(=O)NCCC(O)(P(=O)([O-])O)P(=O)(O)O)cc3)C(=C\C=C3/N(CCCCS(=O)(=O)O)c4ccc(S(=O)(=O)O)cc4C3(C)C)/CCC2)=[N+](CCCCS(=O)(=O)O)c2ccc(S(=O)(=O)O)cc21 (stereo not drawn) [Pam78]
- binding to hydroxyapatite (HA) in vitro and in vivo (in words) [1]: rapid and specific binding to hydroxyapatite (HA) in vitro and in vivo

SMILES: CC1(C)C(/C=C/C2=C(Oc3ccc(S(=O)(=O)O)cc3)C(=C/C=C3/N(CCCCS(=O)(=O)O)c4ccc(S(=O)(=O)[O-])cc4C3(C)C)/CCC2)=[N+](CCCCCC(=O)O)c2ccc(S(=O)(=O)O)cc21 [CW800]
- location of NIR fluorescence signal / tissue uptake (in words) [2]: elevated nonspecific background signals in the liver and skin

SMILES: CC1(C)C(/C=C/C=C/C=C/C=C2\N(CCCCS(=O)(=O)[O-])c3ccc4ccccc4c3C2(C)C)=[N+](CCCCS(=O)(=O)[O-])c2ccc3ccccc3c21.[Na+] [ICG]
- QY of calibration standard [3]: 13%
